What all share (type): functional
For test [1], the system named is Mus musculus. Put plainly: Evaluation of hypothermia (after 1h) resulting from iv administration of compound at dose 20 mg/kg. The method in brief:
(§1)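 Male ICR mice (22-30 g), housed in the laboratory 24 h before treatment; ambient 21-24 °C recorded. Rectal temperature was taken by thermistor probe (inserted 25 mm) just before iv injection of vehicle or drug (0.1 mL/10 g), then at 10-min intervals to 60 min. Value is the pre-injection minus 60-min temperature difference. At least six mice per dose.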

In test [2] the test system is Mus musculus. Briefly: Evaluation of spontaneous activity administered by iv route in mice. In short, it runs like this:
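Male ICR mice (22-30 g), housed 24 h before treatment. Given vehicle or drug iv (0.1 mL/10 g), then immediately placed singly in photocell activity chambers; beam interruptions counted for 10 min. Counts expressed as percent of vehicle control. ED50 (mg/kg) with 95% confidence limits by Litchfield-Wilcoxon method. At least six mice per dose.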

Test [3] relates to Mus musculus. Put plainly: Evaluation of hypothermia (after 1h) resulting from iv administration of compound at dose 60 mg/kg. The method in brief: as §1
For test [4], the system named is Mus musculus. Briefly: Evaluation of hypothermia (after 1h) resulting from iv administration of compound at dose 30 mg/kg. In short, it runs like this: as §1
Test [5] relates to Mus musculus. Put plainly: Evaluation of hypothermia (after 1h) resulting from iv administration of compound at dose 5 mg/kg. The method in brief:
as §1

The subject of test [6] is Mus musculus. Briefly: Evaluation of hypothermia (after 1h) resulting from iv administration of compound at dose 10 mg/kg. The method in brief: as §1
Test [7] relates to Mus musculus. Briefly: Evaluation of hypothermia (after 1h) resulting from iv administration of compound at dose 40 mg/kg. The method in brief:
as §1

Test [8] concerns Mus musculus. Put plainly: Evaluation of hypothermia (after 1h) resulting from iv administration of compound at dose 100 mg/kg. In short, it runs like this:
as §1

The structures appear in SMILES notation.

This passage reports Hypothermic effect and ED50 results from ChEMBL document CHEMBL1122641, “Synthesis and pharmacological activity of some 9-substituted delta 8-tetrahydrocannabinol analogues” (1984).

A word on the ED50: it is the dose at which the effect has come halfway, by size or by number of responders. A higher ED50 goes with a need for a large dose. Turning to `CCCCCc1cc(O)c2c(c1)OC(C)(C)[C@@H]1CC=C(C(C)C)CC21` (stereo partly drawn), the Hypothermic effect in test [1] is on record as 1.2; in test [3], 1.3; in test [4], 0.8. Moreover, the 50% effect level in test [2] (ED50) was put at a dose of 26 mg/kg.

For `CCCCCc1cc(O)c2c(c1)OC(C)(C)[C@@H]1CC=C(C)CC21` (stereo partly drawn), the Hypothermic effect is 3.4 in test [1], 0.9 in test [5] and 1 in test [6]. The ED50 in test [2] came out at 7.1 mg/kg.

`CCCCCc1cc(O)c2c(c1)OC(C)(C)[C@@H]1CC=C(CCCC)CC21` (stereo partly drawn): it took a dose of 32 mg/kg to reach the 50% effect level in test [2] (ED50). The Hypothermic effect in test [3] was 5; in test [4], 4.3; in test [6], 0.3.

In the case of `CCCCCc1cc(O)c2c(c1)OC(C)(C)[C@@H]1CC=C(Cc3ccccc3)CC21` (stereo partly drawn), the Hypothermic effect in test [1] was found to be 0.9; in test [3] it was 1.5; in test [4], 1.1; in test [6], 1.3. The same compound returned an ED50 in test [2] of 32 mg/kg.

Take `CCCCCc1cc(O)c2c(c1)OC(C)(C)[C@@H]1CC=C(CCc3ccccc3)CC21` (stereo partly drawn): the ED50 in test [2] was 43 mg/kg. Further, the Hypothermic effect in test [3] came to 0.9; in test [4] it was 0.3; in test [7] it was 0.3.

`CCCCCc1cc(O)c2c(c1)OC(C)(C)[C@@H]1CC=C(C(O)CC)CC21` (stereo partly drawn): the ED50 in test [2] amounted to 39 mg/kg. Also, the Hypothermic effect in test [3] is recorded as 1.3; in test [4], -0.2; in test [6] it was 0.4.

For `CCCCCc1cc(O)c2c(c1)OC(C)(C)[C@@H]1CC=C(c3ccccc3)CC21` (stereo partly drawn), the figures for the Hypothermic effect in test [8], in test [3] and in test [4] were 2.2, 0.3 and 1.6, respectively. In addition, the ED50 in test [2] came to 67 mg/kg.

For the compound `CCCCCc1cc(O)c2c(c1)OC(C)(C)[C@@H]1CC=C(C(C)O)CC21` (stereo partly drawn), the Hypothermic effect turned out to be 0 in test [1], 0.8 in test [4] and 1.3 in test [7]. This compound gave an ED50 in test [2] of 27 mg/kg.
